From ChEMBL document CHEMBL2086221, “Armeniaspiroles, a new class of antibacterials: Antibacterial activities and total synthesis of 5-chloro-Armeniaspirole A” (Bioorg Med Chem Lett, 2012)
Converted amounts (≈) assume the structure as drawn. The source made the active and inactive calls. No cut-off for these calls is given here.

Assays:
Escherichia coli [1] = assay: Bacteriostatic activity against Escherichia coli ATCC 35218 expressing LacR by time kill study in presence of fetal calf serum; type: functional, organism-based
Staphylococcus aureus [2] = assay: Antibacterial activity against methicillin-resistant Staphylococcus aureus ATCC 33592 at >1 ug/mL after 48 hrs; type: functional, organism-based
Streptococcus pneumoniae [3] = assay: Antibacterial activity against penicillin-resistant Streptococcus pneumoniae DSM 11865 at >1 ug/mL after 48 hrs; type: functional, organism-based
Pseudomonas aeruginosa [4] = assay: Antibacterial activity against Pseudomonas aeruginosa ATCC 27853 at >1 ug/mL after 48 hrs; type: functional, organism-based
Pseudomonas aeruginosa [5] = assay: Bacteriostatic activity against Pseudomonas aeruginosa ATCC 27853 by time kill study; type: functional, organism-based
Pseudomonas aeruginosa [6] = assay: Bacteriostatic activity against Pseudomonas aeruginosa ATCC 27853 by time kill study in presence of fetal calf serum; type: functional, organism-based
Enterococcus faecium [7] = assay: Bacteriostatic activity against vancomycin-resistant Enterococcus faecium DSM 17050 by time kill study in presence of fetal calf serum; type: functional, organism-based
Escherichia coli [8] = assay: Antibacterial activity against Escherichia coli ATCC 35218 expressing LacR at >1 ug/mL after 48 hrs; type: functional, organism-based
Escherichia coli [9] = assay: Bacteriostatic activity against Escherichia coli ATCC 35218 expressing LacR by time kill study; type: functional, organism-based
Enterococcus faecium [10] = assay: Bacteriostatic activity against vancomycin-resistant Enterococcus faecium DSM 17050 by time kill study; type: functional, organism-based
Enterococcus faecium [11] = assay: Antibacterial activity against vancomycin-resistant Enterococcus faecium DSM 17050 at >1 ug/mL after 48 hrs; type: functional, organism-based
Streptococcus pneumoniae [12] = assay: Bacteriostatic activity against penicillin-resistant Streptococcus pneumoniae DSM 11865 by time kill study in presence of fetal calf serum; type: functional, organism-based
Staphylococcus aureus [13] = assay: Bacteriostatic activity against methicillin-resistant Staphylococcus aureus ATCC 33592 by time kill study in presence of fetal calf serum; type: functional, organism-based
[14] = Drug degradation in PBS buffer over 24 hrs in presence of GSH; type: physicochemical; settings: PBS buffer with GSH; read-out: Drug degradation
Method in brief: (§1)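 Parent compound incubated in PBS buffer with 10 mM GSH or 10 mM i-BuNH2 for 24 h; read-out is the decrease in parent compound concentration over that period.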

[15] = Drug degradation in PBS buffer over 24 hrs in presence of i-BuNH2; type: physicochemical; settings: PBS buffer with i-BuNH2; read-out: Drug degradation; method in brief: as §1
Escherichia coli [16] = assay: Antibacterial activity against Escherichia coli ATCC 35218 expressing LacR; type: functional
Cytochrome P450 3A4 = Cytochrome P450 3A4 (Homo sapiens, UniProt P08684); assay: Inhibition of CYP3A4; type: ADME
Staphylococcus aureus [17] = assay: Antibacterial activity against methicillin-resistant Staphylococcus aureus ATCC 33592 infected in mouse assessed as host survival at 3 mg/kg/day, iv relative to control; type: functional
Staphylococcus aureus [18] = assay: Antibacterial activity against methicillin-resistant Staphylococcus aureus ATCC 33592 infected in mouse assessed as log reduction in bacteremia at 15 mg/kg/day, iv relative to control; type: functional
Staphylococcus aureus [19] = assay: Antibacterial activity against methicillin-resistant Staphylococcus aureus ATCC 33592 infected in mouse assessed as log reduction in bacteremia at 3 mg/kg/day, iv relative to control; type: functional
Pseudomonas aeruginosa [20] = assay: Antibacterial activity against Pseudomonas aeruginosa ATCC 27853; type: functional
[21] = Cmax in Swiss mouse at 7.5 mg/kg, iv; type: ADME, organism-based; set-up: dose 7.5 mg/kg, route intravenous; settings: in vivo
Method in brief: (§2)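 Male Swiss mice dosed 7.5 mg/kg iv; plasma pharmacokinetics gave clearance, steady-state volume of distribution, Cmax and plasma half-life.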

Staphylococcus aureus [22] = assay: Antibacterial activity against methicillin-resistant Staphylococcus aureus ATCC 33592 infected in mouse assessed as log reduction in bacteremia at 80 mg/kg/day, sc relative to control; type: functional; settings: route subcutaneous
Method in brief: (§3)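 Mice with MRSA ATCC33592 septicemia were dosed sc at 20, 40 or 80 mg/kg/d in 5% ethanol/5% Solutol/Tris-NaCl buffer pH 9. Survival was scored in six animals per group, and log reduction of blood bacteremia in five animals per group. Results are given as mean ± sem against the vehicle-treated group (P < 0.05 or P < 0.001).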

[23] = Volume of distribution at steady state in Swiss mouse at 7.5 mg/kg, iv; type: ADME, organism-based; set-up: dose 7.5 mg/kg, route intravenous; settings: in vivo, read-out: Vdss; method in brief: as §2
Staphylococcus aureus [24] = assay: Antibacterial activity against methicillin-resistant Staphylococcus aureus ATCC 33592 infected in mouse assessed as host survival at 20 mg/kg/day, sc relative to control; type: functional; settings: ATCC 33592, sc, route subcutaneous; method in brief: as §3
Staphylococcus aureus [25] = assay: Antibacterial activity against methicillin-resistant Staphylococcus aureus ATCC 33592 infected in mouse assessed as log reduction in bacteremia at 10 mg/kg/day, iv relative to control; type: functional
Staphylococcus aureus [26] = assay: Antibacterial activity against methicillin-resistant Staphylococcus aureus ATCC 33592 infected in iv dosed mouse assessed as increase in host survival; type: functional, organism-based
[27] = Solubility of the compound in PBS buffer at pH 7.4; type: physicochemical
Staphylococcus aureus [28] = assay: Antibacterial activity against methicillin-resistant Staphylococcus aureus ATCC 33592 infected in mouse assessed as log reduction in bacteremia at 40 mg/kg/day, sc relative to control; type: functional; settings: route subcutaneous; method in brief: as §3
Staphylococcus aureus [29] = assay: Antibacterial activity against methicillin-resistant Staphylococcus aureus ATCC 33592 infected in iv dosed mouse assessed as decrease in bacteremia; type: functional, organism-based
Staphylococcus aureus [30] = assay: Antibacterial activity against methicillin-resistant Staphylococcus aureus ATCC 33592 infected in mouse assessed as host survival at 80 mg/kg/day, sc relative to control; type: functional; settings: ATCC 33592, sc, route subcutaneous; method in brief: as §3
Staphylococcus aureus [31] = assay: Antibacterial activity against methicillin-resistant Staphylococcus aureus ATCC 33592; type: functional; settings: Staphylococcus aureus, ATCC 33592
[32] = Clearance in Swiss mouse at 7.5 mg/kg, iv; type: ADME, organism-based; set-up: dose 7.5 mg/kg, route intravenous; settings: in vivo; method in brief: as §2
Staphylococcus aureus [33] = assay: Antibacterial activity against methicillin-resistant Staphylococcus aureus ATCC 33592 infected in mouse assessed as host survival at 10 mg/kg/day, iv relative to control; type: functional
[34] = Half life in Swiss mouse plasma at 7.5 mg/kg, iv; type: ADME, organism-based; set-up: dose 7.5 mg/kg, route intravenous; method in brief: as §2
[35] = Chemical stability of the compound in PBS buffer up to 24 hrs at pH 7.4; type: physicochemical; settings: pH 7.4, 24 h
Cytochrome P450 2D6 = Cytochrome P450 2D6 (Homo sapiens, UniProt P10635); assay: Inhibition of CYP2D6; type: ADME
Streptococcus pneumoniae [36] = assay: Antibacterial activity against penicillin-resistant Streptococcus pneumoniae DSM 11865; type: functional; settings: Streptococcus pneumoniae, DSM 11865
hERG (KCNH2) = hERG (KCNH2) (Homo sapiens, UniProt Q12809); assay: Inhibition of human ERG at 10 uM
Enterococcus faecium [37] = assay: Antibacterial activity against vancomycin-resistant Enterococcus faecium DSM 17050; type: functional; settings: Enterococcus faecium, DSM 17050
Staphylococcus aureus [38] = assay: Antibacterial activity against methicillin-resistant Staphylococcus aureus ATCC 33592 infected in mouse assessed as log reduction in bacteremia at 20 mg/kg/day, sc relative to control; type: functional; settings: route subcutaneous; method in brief: as §3
Staphylococcus aureus [39] = assay: Antibacterial activity against methicillin-resistant Staphylococcus aureus ATCC 33592 infected in mouse assessed as host survival at 15 mg/kg/day, iv relative to control; type: functional
Staphylococcus aureus [40] = assay: Antibacterial activity against methicillin-resistant Staphylococcus aureus ATCC 33592 infected in mouse assessed as host survival at 40 mg/kg/day, sc relative to control; type: functional; settings: ATCC 33592, sc, route subcutaneous; method in brief: as §3
Staphylococcus aureus [41] = assay: Antibacterial activity against methicillin-resistant Staphylococcus aureus ATCC 33592 infected in mouse assessed as log reduction in bacteremia at 20 mg/kg/day, iv relative to control; type: functional
Staphylococcus aureus [42] = assay: Antibacterial activity against methicillin-resistant Staphylococcus aureus ATCC 33592 infected in mouse assessed as host survival at 20 mg/kg/day, iv relative to control; type: functional

Chain of Cytochrome P450 3A4 (P08684 whole entry): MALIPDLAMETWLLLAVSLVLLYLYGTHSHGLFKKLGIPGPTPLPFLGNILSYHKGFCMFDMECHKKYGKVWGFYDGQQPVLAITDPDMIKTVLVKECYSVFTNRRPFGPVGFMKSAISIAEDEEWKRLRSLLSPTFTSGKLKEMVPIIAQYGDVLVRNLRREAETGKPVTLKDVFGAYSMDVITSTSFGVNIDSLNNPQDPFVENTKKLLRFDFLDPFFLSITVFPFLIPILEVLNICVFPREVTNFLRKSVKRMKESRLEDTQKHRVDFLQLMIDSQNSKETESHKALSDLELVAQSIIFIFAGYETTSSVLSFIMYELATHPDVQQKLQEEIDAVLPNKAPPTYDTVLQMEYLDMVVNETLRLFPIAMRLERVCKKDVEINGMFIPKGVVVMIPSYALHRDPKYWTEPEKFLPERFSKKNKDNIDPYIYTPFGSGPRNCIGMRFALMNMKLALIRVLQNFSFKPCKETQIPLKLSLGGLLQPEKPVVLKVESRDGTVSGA
Chain of hERG (KCNH2) (Q12809 whole entry): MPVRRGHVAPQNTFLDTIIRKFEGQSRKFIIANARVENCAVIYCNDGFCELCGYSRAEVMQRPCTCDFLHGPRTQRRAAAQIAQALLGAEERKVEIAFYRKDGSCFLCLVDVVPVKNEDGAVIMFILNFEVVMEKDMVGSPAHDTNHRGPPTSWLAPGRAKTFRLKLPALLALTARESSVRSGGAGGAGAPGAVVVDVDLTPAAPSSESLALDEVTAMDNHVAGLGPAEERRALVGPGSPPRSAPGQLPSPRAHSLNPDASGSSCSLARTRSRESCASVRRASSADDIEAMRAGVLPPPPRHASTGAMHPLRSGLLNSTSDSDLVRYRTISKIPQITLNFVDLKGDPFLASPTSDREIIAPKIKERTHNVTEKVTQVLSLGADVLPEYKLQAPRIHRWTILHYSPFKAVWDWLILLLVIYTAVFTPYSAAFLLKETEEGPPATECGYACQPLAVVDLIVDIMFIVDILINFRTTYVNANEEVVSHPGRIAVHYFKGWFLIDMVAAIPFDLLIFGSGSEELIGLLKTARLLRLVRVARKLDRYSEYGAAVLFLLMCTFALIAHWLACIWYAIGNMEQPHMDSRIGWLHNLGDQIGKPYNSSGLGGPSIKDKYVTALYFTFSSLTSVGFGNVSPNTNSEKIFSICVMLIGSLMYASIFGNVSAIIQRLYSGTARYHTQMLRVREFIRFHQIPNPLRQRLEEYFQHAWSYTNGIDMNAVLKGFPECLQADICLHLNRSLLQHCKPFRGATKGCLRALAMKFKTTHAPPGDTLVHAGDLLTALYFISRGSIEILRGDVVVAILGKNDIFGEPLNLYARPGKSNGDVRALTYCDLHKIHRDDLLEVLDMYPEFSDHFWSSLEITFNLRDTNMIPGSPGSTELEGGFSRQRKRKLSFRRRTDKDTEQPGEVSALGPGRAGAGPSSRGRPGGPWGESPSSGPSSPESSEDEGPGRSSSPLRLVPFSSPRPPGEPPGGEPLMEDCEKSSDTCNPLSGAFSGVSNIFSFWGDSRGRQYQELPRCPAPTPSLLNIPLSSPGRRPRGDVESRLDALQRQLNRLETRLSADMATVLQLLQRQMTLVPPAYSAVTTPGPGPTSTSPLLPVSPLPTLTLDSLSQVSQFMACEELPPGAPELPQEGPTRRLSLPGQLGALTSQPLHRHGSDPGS
Chain of Cytochrome P450 2D6 (P10635 whole entry): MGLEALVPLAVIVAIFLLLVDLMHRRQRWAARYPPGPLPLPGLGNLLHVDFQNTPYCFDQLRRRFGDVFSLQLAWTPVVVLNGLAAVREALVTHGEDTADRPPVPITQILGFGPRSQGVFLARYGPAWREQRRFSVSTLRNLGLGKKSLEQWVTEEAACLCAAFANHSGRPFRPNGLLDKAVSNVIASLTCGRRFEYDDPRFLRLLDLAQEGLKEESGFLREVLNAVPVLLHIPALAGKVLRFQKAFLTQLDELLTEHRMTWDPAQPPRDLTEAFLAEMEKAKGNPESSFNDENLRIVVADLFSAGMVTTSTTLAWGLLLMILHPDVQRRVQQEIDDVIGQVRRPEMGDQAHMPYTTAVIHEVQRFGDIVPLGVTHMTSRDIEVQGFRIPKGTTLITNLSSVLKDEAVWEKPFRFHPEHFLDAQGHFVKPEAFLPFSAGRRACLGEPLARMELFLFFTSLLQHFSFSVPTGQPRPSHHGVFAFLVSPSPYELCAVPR

## CCCCCCc1c(O)c(Cl)cc2c1O[C@]1(C2=O)C(Cl)=C(Cl)C(=O)N1C (stereo in doubt; form 2)
Escherichia coli [1]
  Activity: inactive
Staphylococcus aureus [2]
  Activity: Active
Streptococcus pneumoniae [3]
  Activity: Active
Pseudomonas aeruginosa [4]
  Activity: Active
Pseudomonas aeruginosa [5]
  Activity: Dose-dependent effect
Pseudomonas aeruginosa [6]
  Activity: inactive
Enterococcus faecium [7]
  Activity: inactive
Escherichia coli [8]
  Activity: Active
Escherichia coli [9]
  Activity: Dose-dependent effect
Enterococcus faecium [10]
  Activity: Dose-dependent effect
Enterococcus faecium [11]
  Activity: Active
Streptococcus pneumoniae [12]
  Activity: inactive
Staphylococcus aureus [13]
  Activity: inactive

## CCCCCCc1c(O)ccc2c1O[C@]1(C2=O)C(Cl)=C(Cl)C(=O)N1C [ARMENIASPIROLE A]
[14]
  degraded at 24 h: 30%
Escherichia coli [1]
  Activity: inactive
[15]
  degraded at 24 h: < 10%
Staphylococcus aureus [2]
  Activity: Active
Streptococcus pneumoniae [3]
  Activity: Active
Escherichia coli [16]
  IC80: > 30 µM
Cytochrome P450 3A4
  IC50: > 10 µM
Pseudomonas aeruginosa [4]
  Activity: Active
Staphylococcus aureus [17]
  survival at 3 mg/kg/day: 0%
Staphylococcus aureus [18]
  FC: 2.8
Pseudomonas aeruginosa [6]
  Activity: inactive
Enterococcus faecium [7]
  Activity: inactive
Staphylococcus aureus [19]
  FC: 0.05
Pseudomonas aeruginosa [20]
  IC80: > 30 µM
[21]
  Cmax: 27400 ng/mL
Staphylococcus aureus [22]
  FC: 1.7
[23]
  Vd: 2.4 L/kg
Staphylococcus aureus [24]
  survival at 20 mg/kg/day: 0%
Staphylococcus aureus [25]
  FC: 0.9
Escherichia coli [8]
  Activity: Active
Staphylococcus aureus [26]
  Survival: Dose-dependent effect
[27]
  solubility: 25 µg/mL (≈ 65.1 µM)
Staphylococcus aureus [28]
  FC: 0.8
Staphylococcus aureus [29]
  Activity: Dose-dependent effect
Staphylococcus aureus [30]
  survival at 80 mg/kg/day: 50%
Staphylococcus aureus [31]
  IC80: 125 nM
[32]
  clearance: 20 mL/min/kg
Staphylococcus aureus [33]
  survival at 10 mg/kg/day: 33%
[34]
  half-life: 180 min
[35]
  Stability: Stable
Enterococcus faecium [11]
  Activity: Active
Cytochrome P450 2D6
  IC50: > 10 µM
Streptococcus pneumoniae [36]
  IC80: 2300 nM
Streptococcus pneumoniae [12]
  Activity: inactive
hERG (KCNH2)
  inhibition at 10 µM: < 35%
Enterococcus faecium [37]
  IC80: 8.2 µM
Staphylococcus aureus [38]
  FC: 0.2
Staphylococcus aureus [13]
  Activity: inactive
Staphylococcus aureus [39]
  survival at 15 mg/kg/day: 67%
Staphylococcus aureus [40]
  survival at 40 mg/kg/day: 50%

## CC(C)CCCc1c(O)ccc2c1O[C@]1(C2=O)C(Cl)=C(Cl)C(=O)N1C [ARMENIASPIROLE B]
Escherichia coli [1]
  Activity: inactive
Staphylococcus aureus [2]
  Activity: Active
Streptococcus pneumoniae [3]
  Activity: Active
Pseudomonas aeruginosa [4]
  Activity: Active
Pseudomonas aeruginosa [6]
  Activity: inactive
Enterococcus faecium [7]
  Activity: inactive
Escherichia coli [8]
  Activity: Active
[27]
  solubility: 10 µg/mL (≈ 26 µM)
[35]
  Stability: Stable
Enterococcus faecium [11]
  Activity: Active
Streptococcus pneumoniae [12]
  Activity: inactive
Staphylococcus aureus [13]
  Activity: inactive

## CC[C@H](C)CCCc1c(O)ccc2c1O[C@]1(C2=O)C(Cl)=C(Cl)C(=O)N1C [ARMENIASPIROLE C]
Escherichia coli [1]
  Activity: inactive
Staphylococcus aureus [2]
  Activity: Active
Streptococcus pneumoniae [3]
  Activity: Active
Pseudomonas aeruginosa [4]
  Activity: Active
Pseudomonas aeruginosa [6]
  Activity: inactive
Enterococcus faecium [7]
  Activity: inactive
Escherichia coli [8]
  Activity: Active
[27]
  solubility: 5 µg/mL (≈ 12.6 µM)
[35]
  Stability: Stable
Enterococcus faecium [11]
  Activity: Active
Streptococcus pneumoniae [12]
  Activity: inactive
Staphylococcus aureus [13]
  Activity: inactive

## CN[C@H](CC(C)C)C(=O)N[C@H]1C(=O)N[C@@H](CC(N)=O)C(=O)N[C@H]2C(=O)N[C@H]3C(=O)N[C@H](C(=O)N[C@H](C(=O)O)c4cc(O)cc(O)c4-c4cc3ccc4O)[C@H](O)c3ccc(c(Cl)c3)Oc3cc2cc(c3O[C@@H]2O[C@H](CO)[C@@H](O)[C@H](O)[C@H]2O[C@H]2C[C@](C)(N)[C@H](O)[C@H](C)O2)Oc2ccc(cc2Cl)[C@H]1O [VANCOMYCIN]
Staphylococcus aureus [41]
  FC: 4.2
Staphylococcus aureus [28]
  FC: 4
Staphylococcus aureus [31]
  IC80: 400 nM
Streptococcus pneumoniae [36]
  IC80: 200 nM
Enterococcus faecium [37]
  IC80: > 30 µM
Staphylococcus aureus [42]
  survival at 20 mg/kg/day: 100%
Staphylococcus aureus [40]
  survival at 40 mg/kg/day: 100%
